Source: ChEMBL document CHEMBL1144737, “Synthesis and antifungal activity of novel sulfoxide derivatives containing trimethoxyphenyl substituted 1,3,4-thiadiazole and 1,3,4-oxadiazole moiety” (Bioorg Med Chem, 2008)
In brackets after ≈: the same amount, converted by molar mass.

Key:
[1] = system: Fusarium oxysporum; test: Antifungal activity against Fusarium oxysporum at 50 ug/ml by poison plate technique; format: functional
How it was run: (§1)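 Poison plate method. Compound in PDA at 50 µg/mL final. Fungi precultured on PDA at 27 ± 1 °C for 4 days, then a ~4 mm mycelial disc was placed in the plate centre and incubated at 27 ± 1 °C for 5 days. Acetone in sterile water was the blank and hymexazol the positive control. Three replicates. Colony diameter was measured and I(%) = [(C − T)/(C − 0.4)] × 100.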

[2] = system: Cytospora; test: Antifungal activity against Cytospora mandshurica at 50 ug/ml by poison plate technique; format: functional; how it was run: as §1
[3] = system: Fusarium graminearum; test: Antifungal activity against Gibberella zeae at 50 ug/ml by poison plate technique; format: functional
How it was run: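 Poison-plate (mycelial growth rate) test at a single final concentration in PDA. Fungus was pre-grown 4 days at 27±1 °C, and a 4 mm mycelial plug was placed at the plate centre and incubated 5 days at 27±1 °C. Acetone in sterile water was the untreated control. Triplicate plates were used; inhibition % = (C−T)/(C−0.4)×100 from colony diameters.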

[4] = system: Sclerotinia sclerotiorum; test: Change in mycelial reducing sugar level in Sclerotinia sclerotiorum upto 3 hrs relative to control; format: functional; parameters: scale not given: the % may be the effect or the level left
How it was run: (§2)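 S. sclerotiorum was grown from six 4 mm discs in 90 mL Czapek medium, shaken at 140 rpm and 27 °C for 15 days. Compound was then added at 100 µg/mL. Mycelium was harvested at 0.5–24 h, ground in 0.05 mol/L Tris–HCl pH 7.5 and centrifuged at 15,000g, 4 °C, for 30 min. Three repetitions. Supernatant read-outs: reducing sugar by DNS at 540 nm against glucose; chitosan (D-GlcNAc) by K2B4O7/DMAB at 544 nm; pyruvate by DNPH/NaOH at 520 nm; protein at 595 nm. Tris–HCl blank.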

[5] = system: Sclerotinia sclerotiorum; test: Change in mycelial reducing sugar level in Sclerotinia sclerotiorum after 24 hrs; format: functional; how it was run: as §2
[6] = system: Sclerotinia sclerotiorum; test: Change in mycelial chitosan content in Sclerotinia sclerotiorum after 6 hrs; format: functional; how it was run: as §2
[7] = system: Sclerotinia sclerotiorum; test: Effect on membrane permeability of Sclerotinia sclerotiorum at 100 ug/ml after 240 mins relative to control; format: functional, organism-based
How it was run: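 Washed S. sclerotiorum mycelium (1 g) was placed in tubes with the compound. Conductivity was read over time from 0 to 360 min, then after boiling and cooling. Relative permeability P% = (J1−J0)/(J2−J0)×100.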

[8] = system: Thanatephorus cucumeris; test: Antifungal activity against Thanatephorus cucumeris by poison plate technique; format: functional, organism-based
How it was run: (§3)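 Poison-plate assay on PDA against nine plant-pathogenic fungi at 100, 50, 25, 12.5 and 6.25 in the medium. Cultures were grown 4 days at 27±1 °C, and 4 mm mycelial plugs were placed centrally on plates and incubated 5 days at 27±1 °C. Acetone in sterile water was the blank. Inhibition % = (C−T)/(C−0.4)×100 from colony diameters. EC50 was obtained by probit analysis, averaged from at least three separate analyses.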

[9] = system: Sclerotinia sclerotiorum; test: Change in mycelial soluble protein content in Sclerotinia sclerotiorum after 0.5 hr relative to control; format: functional; how it was run: as §2
[10] = system: Fusarium graminearum; test: Antifungal activity against Gibberella zeae by poison plate technique; format: functional, organism-based; how it was run: as §3
[11] = system: Sclerotinia sclerotiorum; test: Change in mycelial reducing sugar level in Sclerotinia sclerotiorum after 24 hrs relative to hymexazol; format: functional; parameters: scale not given: the % may be the effect or the level left; how it was run: as §2
[12] = system: Colletotrichum gloeosporioides; test: Antifungal activity against Colletotrichum gloeosporioides by poison plate technique; format: functional, organism-based; how it was run: as §3
[13] = system: Sclerotinia sclerotiorum; test: Change in mycelial chitinase activity in Sclerotinia sclerotiorum assessed as N-acetyl-glucosamine level after 24 hrs
How it was run: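 Mycelial extract came from S. sclerotiorum grown 15 days in shaken Czapek broth at 27 °C, dosed at 100 and harvested at 24 h, in Tris–HCl pH 7.5. Extract was incubated with colloidal chitin 1 h at 37 °C, boiled and centrifuged. Released GlcNAc was read with 0.8 M K2B4O7, boiling, 1% DMAB, 20 min at 36 °C, A544. The blank was boiled before incubation.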

[14] = system: Sclerotinia sclerotiorum; test: Change in mycelial soluble protein content in Sclerotinia sclerotiorum after 24 hrs; format: functional
How it was run: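 Soluble protein was measured in extracts of S. sclerotiorum cultured 15 days in shaken Czapek broth at 27 °C, treated at 100 and harvested at 24 h. Dried mycelium was ground in 0.05 mol/L Tris–HCl pH 7.5 and centrifuged; absorbance was read at 595 nm with buffer blank. Three repetitions.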

[15] = system: Botrytis cinerea; test: Antifungal activity against Botrytis cinerea by poison plate technique; format: functional, organism-based; how it was run: as §3
[16] = system: Fusarium oxysporum; test: Antifungal activity against Fusarium oxysporum by poison plate technique; format: functional, organism-based
How it was run: (§4)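 Poison plate mycelial growth assay on PDA at 100, 50, 25, 12.5 and 6.25 µg/mL. Mycelial discs were grown at 27 ± 1 °C for 5 days and radial colony growth was measured. EC50 was estimated by probit analysis and averaged from at least three separate analyses.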

[17] = system: Rhizoctonia solani; test: Antifungal activity against Rhizoctonia solani by poison plate technique; format: functional, organism-based; how it was run: as §4
[18] = system: Sclerotinia sclerotiorum; test: Change in mycelial N-acetyl-glucosamine content in Sclerotinia sclerotiorum after 24 hrs; format: functional
How it was run: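 S. sclerotiorum was grown 15 days in Czapek broth shaken at 140 rpm and 27 °C, then dosed at 100 and sampled at 24 h. Dried mycelium (1.0 g) was ground in 0.05 mol/L Tris–HCl pH 7.5 and centrifuged at 15,000g, 4 °C. Supernatant with K2B4O7 was boiled 3 min, then 1% DMAB was added, 20 min at 36 °C, A544. Three repetitions.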

[19] = system: Cytospora; test: Antifungal activity against Cytospora mandshurica by poison plate technique; format: functional; how it was run: as §3
[20] = system: Sclerotinia sclerotiorum; test: Effect on sporule germination in Sclerotinia sclerotiorum assessed as germination ratio at 100 ug/ml; format: functional
How it was run: (§5)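 Compound was mixed into PDA at 0, 20, 40, 60, 80 and 100 µg/mL, and 0.5 mL spore suspension was spread per plate. Plates were incubated at 27 °C and checked every 2 h after 24 h. Germination was scored when control germination exceeded 90%, in three fields per dish, with three replicates. GR% = 100 × G/S.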

[21] = system: Sclerotinia sclerotiorum; test: Antifungal activity against Sclerotinia sclerotiorum by poison plate technique; format: functional, organism-based; how it was run: as §3
[22] = system: Phytophthora infestans; test: Antifungal activity against Phytophthora infestans by poison plate technique; format: functional, organism-based; how it was run: as §3
[23] = system: Sclerotinia sclerotiorum; test: Effect on sporule germination in Sclerotinia sclerotiorum assessed as germination ratio at 80 ug/ml; format: functional; how it was run: as §5
[24] = system: Sclerotinia sclerotiorum; test: Change in mycelial pyruvate content in Sclerotinia sclerotiorum after 24 hrs; format: functional; how it was run: as §2

COc1cc(-c2nnc([S+]([O-])Cc3cccc([N+](=O)[O-])c3)s2)cc(OC)c1OC (stereo not given)
inhibition at 50 µg/mL [1]: 3.31% | inhibition at 50 µg/mL [2]: 6.63% | inhibition at 50 µg/mL [3]: 5.45%

COc1cc(-c2nnc([S+]([O-])Cc3ccc(F)cc3)s2)cc(OC)c1OC (stereo not given)
inhibition at 50 µg/mL [1]: 2.54% | inhibition at 50 µg/mL [2]: 3.83% | inhibition at 50 µg/mL [3]: 6.4%

CCOC(=O)C[S+]([O-])c1nnc(-c2cc(OC)c(OC)c(OC)c2)o1 (stereo not given)
inhibition at 50 µg/mL [1]: 1.47% | inhibition at 50 µg/mL [2]: 6.9% | inhibition at 50 µg/mL [3]: 18.1%

CCOCC[S+]([O-])c1nnc(-c2cc(OC)c(OC)c(OC)c2)s1 (stereo not given)
inhibition at 50 µg/mL [1]: 8.14% | inhibition at 50 µg/mL [2]: 16.1% | inhibition at 50 µg/mL [3]: 16.8%

COc1cc(-c2nnc([S+]([O-])Cc3cccc(F)c3)s2)cc(OC)c1OC (stereo not given)
inhibition at 50 µg/mL [1]: 11.7% | inhibition at 50 µg/mL [2]: 12% | inhibition at 50 µg/mL [3]: 14.9%

COc1cc(-c2nnc([S+]([O-])Cc3ccc(Cl)nc3)o2)cc(OC)c1OC (stereo not given)
inhibition at 50 µg/mL [1]: 14.9% | inhibition at 50 µg/mL [2]: 11.9% | inhibition at 50 µg/mL [3]: 31.9%

COc1cc(-c2nnc([S+]([O-])Cc3cccc(F)c3)o2)cc(OC)c1OC (stereo not given)
inhibition at 50 µg/mL [1]: -0.88% | inhibition at 50 µg/mL [2]: -0.31% | inhibition at 50 µg/mL [3]: 7.29%

COc1cccc(C[S+]([O-])c2nnc(-c3cc(OC)c(OC)c(OC)c3)s2)c1 (stereo not given)
inhibition at 50 µg/mL [1]: 8.65% | inhibition at 50 µg/mL [2]: 11% | inhibition at 50 µg/mL [3]: 8.29%

COc1cc(-c2nnc([S+]([O-])Cc3ccccc3)o2)cc(OC)c1OC (stereo not given)
Activity [4]: 13.3% | Activity [5]: 0.37 mg/mL | Activity [6]: 0.12 mg/mL | permeability [7]: 26.7% | EC50 [8]: 23.4 µg/mL (≈ 62.6 µM) | Activity [9]: 43% | EC50 [10]: 28.8 µg/mL (≈ 77 µM) | inhibition at 50 µg/mL [1]: 52.3% | Activity [11]: 8.8% | EC50 [12]: 39.4 µg/mL (≈ 105 µM) | Activity [13]: 0.125 mg/mL | Activity [14]: 0.69 mg/mL | EC50 [15]: 21.6 µg/mL (≈ 57.8 µM) | inhibition at 50 µg/mL [2]: 56.1% | EC50 [16]: 58.5 µg/mL (≈ 156 µM) | EC50 [17]: 44.7 µg/mL (≈ 119 µM) | Activity [18]: 0.12 mg/mL | EC50 [19]: 64 µg/mL (≈ 171 µM) | Activity [20]: 5.4% | EC50 [21]: 19.9 µg/mL (≈ 53.2 µM) | EC50 [22]: 33.1 µg/mL (≈ 88.4 µM) | Activity [23]: 12.6% | inhibition at 50 µg/mL [3]: 53.3% | Activity [24]: 0.19 mg/mL

CCOC(=O)C[S+]([O-])c1nnc(-c2cc(OC)c(OC)c(OC)c2)s1 (stereo not given)
inhibition at 50 µg/mL [1]: 4.58% | inhibition at 50 µg/mL [2]: 8.42% | inhibition at 50 µg/mL [3]: 34.8%

Cc1cc(O)no1 [HYMEXAZOL]
permeability [7]: 24.6% | EC50 [8]: 40.4 µg/mL (≈ 408 µM) | EC50 [10]: 26.4 µg/mL (≈ 266 µM) | inhibition at 50 µg/mL [1]: 52.1% | EC50 [12]: 15.8 µg/mL (≈ 159 µM) | Activity [13]: 0.124 mg/mL | Activity [14]: 0.91 mg/mL | EC50 [15]: 5.12 µg/mL (≈ 51.7 µM) | inhibition at 50 µg/mL [2]: 52% | Activity [18]: 0.13 mg/mL | EC50 [19]: 21.4 µg/mL (≈ 216 µM) | EC50 [21]: 4.63 µg/mL (≈ 46.7 µM) | EC50 [22]: 25.1 µg/mL (≈ 253 µM) | inhibition at 50 µg/mL [3]: 53.7%

COc1cc(-c2nnc([S+]([O-])Cc3ccccc3Cl)o2)cc(OC)c1OC (stereo not given)
inhibition at 50 µg/mL [1]: 7.04% | inhibition at 50 µg/mL [2]: -0.33% | inhibition at 50 µg/mL [3]: 7.79%

COc1cc(-c2nnc([S+]([O-])Cc3ccccc3)s2)cc(OC)c1OC (stereo not given)
inhibition at 50 µg/mL [1]: 15.5% | inhibition at 50 µg/mL [2]: 16% | inhibition at 50 µg/mL [3]: 26.9%

COc1cc(-c2nnc([S+]([O-])Cc3ccccc3F)o2)cc(OC)c1OC (stereo not given)
inhibition at 50 µg/mL [1]: 4.4% | inhibition at 50 µg/mL [2]: 2.82% | inhibition at 50 µg/mL [3]: 11.3%

COc1cccc(C[S+]([O-])c2nnc(-c3cc(OC)c(OC)c(OC)c3)o2)c1 (stereo not given)
inhibition at 50 µg/mL [1]: 30.5% | inhibition at 50 µg/mL [2]: 25.7% | inhibition at 50 µg/mL [3]: 37.7%

COc1ccccc1C[S+]([O-])c1nnc(-c2cc(OC)c(OC)c(OC)c2)o1 (stereo not given)
inhibition at 50 µg/mL [1]: 32.3% | inhibition at 50 µg/mL [2]: 18.2% | inhibition at 50 µg/mL [3]: 29.9%
